Data on 96 molecules can be found in ChEMBL document CHEMBL4513216, “Probing the Open Global Health Chemical Diversity Library for Multistage-Active Starting Points for Next-Generation Antimalarials” (ACS Infect Dis, 2020).

Molecules are shown by their SMILES.

A short description of the data set: Toxicity liver stage against HepG2, at 10uM. Format: cell-based. Also on record: test concentration 10 uM, cell line HepG2-A16-CD81EGFP. To be noted: human, HepG2-A16-CD81EGFP cells; read-out: INHIBITION
The procedure, abridged: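 Uninfected HepG2-A16-CD81EGFP cells, 3 × 10^3 per well, 1536-well, plated on prespotted compound at 10 μM final, parasite-free screening media added to match infected plates; puromycin 10 μM positive, DMSO 0.5% negative; run in parallel with 48 h PbLuc assay at 37 °C, 5% CO2; viability by CellTiter-Glo luminescence, normalized to controls.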
For `COc1ccc(-c2csc(N)c2C#N)cc1OC`, the cytotoxicity at 10 µM was -2.46%. For the molecule `COc1c(Br)cc(Cl)cc1NCc1c(C)noc1C`, the cytotoxicity at 10 µM turned out to be 12.8%. As for `CCOC(=O)CCCNC(=O)CN1CCN(c2ncccn2)CC1`, the cytotoxicity at 10 µM is -13.3%. With `CN1C[C@@H](O)[C@]2(CCN(C(=O)OCc3ccccc3)C2)S1(=O)=O` the figure was -0.53%; with `O=C1CCNc2ccc(F)cc2CN1Cc1ccco1`, -1.36%; with `COC1CN(C(=O)CC(C)C)CCC(=O)N(C)c2ccccc21` (stereo unspecified), -2.72%.

Consider `Cn1cccc1C(CNC(=O)COc1ccc(Cl)cc1Cl)N1CCCC1` (stereo unspecified), for which the cytotoxicity at 10 µM is -8.64%. On to `CC(=O)NCc1cc(-c2cccs2)n(C2CCCC2)n1`, for which the cytotoxicity at 10 µM worked out at 3.29%.

Consider `CS(=O)(=O)N1CC[C@@H]2O[C@@H](COCC(=O)N3CCCC3)CC[C@@H]21`, for which the cytotoxicity at 10 µM was -0.879%. `CC(C)NC(=O)N1CCN(C(=O)c2ccco2)CC2(CC(=O)N(C)C2)C1` (stereo unspecified): the cytotoxicity at 10 µM is 6.15%. As for `O=C(COc1coc(CN2CCCCCC2)cc1=O)c1ccccc1`, the cytotoxicity at 10 µM worked out at 4.21%. Regarding `Cc1cc(C(=O)N2C[C@@H]3[C@@H](C2)OCC(=O)N3CC2CC2)no1`, the cytotoxicity at 10 µM was -10.4%.

On to `CCS(=O)(=O)Nc1ccn(Cc2cccc(F)c2)n1`, for which the cytotoxicity at 10 µM was 6.22%.

With `COC(=O)c1ccc(NS(=O)(=O)c2cnc(NC(C)=O)s2)cc1`, the cytotoxicity at 10 µM was determined as 9.35%.

For the molecule `CSc1cccc(NC(=O)Nc2c(O)oc3ccccc3c2=O)c1`, the cytotoxicity at 10 µM came to 4.45%. In the case of `CCCC1c2cccn2CCN1S(=O)(=O)N1CCOCC1` (stereo unspecified), the cytotoxicity at 10 µM was 1.26%.

Consider `CN(CC1(C)COC1)C(=O)c1cc(-c2ccnn2C)nc2ccccc12`, for which the cytotoxicity at 10 µM stood at 6.57%. On to `O=C(c1ccc2[nH]nnc2c1)N1CC[C@H](O)[C@]2(CCCO2)C1`, for which the cytotoxicity at 10 µM was -2.98%. The result for `O=C(O)COc1ccc(CN2CCCC(Cc3cccnc3)C2)cc1` (stereo unspecified) reads -4.98%; that for `CC(=O)N1CCC(c2cncc(Cl)n2)CC1`, 3.8%; that for `CN(C)c1nc(O)cc(C2CCN(C(=O)Cc3ccccn3)C2)n1` (stereo unspecified), -0.399%. Consider `Cc1cc(Nc2cnccn2)nc(C2CCCN(CCO)C2)n1` (stereo unspecified), for which the cytotoxicity at 10 µM was -5.87%. For the molecule `CC(=O)N1CCC(c2ncc3c(n2)CCN(C(=O)c2ccccc2)C3)C1` (stereo unspecified), the cytotoxicity at 10 µM was -8.69%. For the molecule `NC(=O)C1(CCCc2ccncc2)CCCN1` (stereo unspecified), the cytotoxicity at 10 µM was -21.5%. In the case of `C=Cn1cc(CN2CCc3nc(-c4cccnc4)nc(O)c3C2)c(C)n1`, the cytotoxicity at 10 µM is -6.94%. As for `O=C(C[S+]([O-])c1ccc(F)c(F)c1)NCc1cc(F)cc(F)c1` (stereo unspecified), the cytotoxicity at 10 µM worked out at 5.58%. With `O=C(Cc1cccc(F)c1F)N1CCOC(c2cccc(O)c2)C1` (stereo unspecified) the figure was 0.0788%; with `Cc1ccc(F)cc1S(=O)(=O)NCc1[nH]ncc1Br`, 10.3%. As to `COc1cc(NC(=O)N(C)CC2CC2)ncn1`, the cytotoxicity at 10 µM came to 7.09%.

`CCOc1ncccc1CNS(=O)(=O)c1ccc2c(c1)CCCC(=O)N2`: the cytotoxicity at 10 µM amounted to 12.1%. For `Cc1cccc(C(=O)N2CCSCC2)c1NC(=O)c1ccsc1`, the cytotoxicity at 10 µM turned out to be 3.85%. With `NC(=O)Cn1c(SCc2noc(-c3ccsc3)n2)nnc1C1CC1` the figure was 15.4%; with `CSCCC(NC(N)=O)C(=O)Nc1ccc(-n2cccn2)nc1` (stereo unspecified), 4.78%. With `CCS(=O)(=O)c1ccc(N2CCC(NC(=O)C(C)SC)CC2)cc1` (stereo unspecified), the cytotoxicity at 10 µM came out at 7.99%. With `CC(C)COCC(C)NC(=O)NCc1cccc(-n2cncn2)c1` (stereo unspecified) the figure was -0.662%; with `Cc1ccc(-c2nc(CN3CC(n4nc(C)cc4C)C3)no2)cc1`, -1.64%; with `Cc1nsc(NCCNS(=O)(=O)c2cccc(Cl)c2)n1`, 5.62%. The result for `CC(=O)NCCNC(=O)CN1CCCC1Cn1nc(C)nc1C` (stereo unspecified) reads -1.26%.

Consider `CN(CCc1ccncc1)C(=O)C1CSCN1C(=O)C1CCCC1` (stereo unspecified), for which the cytotoxicity at 10 µM was -7.39%. Take `O=C(Nc1ccc(CCN2CCSCC2)cc1)NC1CC1`: the cytotoxicity at 10 µM is -12.1%.

On to `CN(C(=O)C1CCC1)C1CCN(c2ccccc2Cl)C1=O` (stereo unspecified), for which the cytotoxicity at 10 µM is -0.949%. Consider `CC(C)c1noc(CNc2ccc(OC(F)F)cc2OC(F)F)n1`, for which the cytotoxicity at 10 µM came out at 23.6%.

For `O=C(NCc1nncn1C1CC1)c1ccc(F)c(COCC2CC2)c1`, the cytotoxicity at 10 µM stood at 10.2%. On to `Cc1ccc(C(=O)NS(C)(=O)=O)cc1S(C)(=O)=O`, for which the cytotoxicity at 10 µM is 4%.

`CCc1nnsc1C(=O)N(C)Cc1ccco1`: the cytotoxicity at 10 µM was -45%. `CCCOCC(=O)NC1CCc2nc(C)cn2C1` (stereo unspecified): the cytotoxicity at 10 µM was -2.88%.

`CC(=O)N1CCC(c2nc3ccc(C)cn3n2)CC1`: the cytotoxicity at 10 µM worked out at 0.819%.

With `Cc1nocc1C(=O)N1CCOC2(COCCN(CC3CC3)C2)C1` (stereo unspecified), the cytotoxicity at 10 µM came to 3.42%. For the molecule `CCN(CCOC)C(=O)c1ccc2c(c1)nc(N1CC[C@H](O)C1)n2C`, the cytotoxicity at 10 µM is -2.96%. The result for `CCC(O)CNc1ccc(-c2nc(CC(C)C)no2)cn1` (stereo unspecified) reads -6.19%; that for `Cc1nc(C(C)C)sc1C(=O)N1CCC(N2CCSCC2)CC1`, -3.54%; that for `CNc1ncc(C(=O)N[C@H]2CN(CCCSC)C[C@@H]2C2CC2)cn1`, 1.33%. With `CCN(CC)c1ncccc1CNC(=O)c1cc2nc(C)cc(C)n2n1`, the cytotoxicity at 10 µM came out at 6.43%. As to `COc1cc(CN2CC[C@@H](N3CCCCCC3)[C@H](O)C2)cc(Cl)c1OC`, the cytotoxicity at 10 µM is -1.47%. The result for `CCCc1ccc(CN2CCC3(CCC(=O)N(C(C)C(=O)O)C3)CC2)o1` (stereo unspecified) reads -2.69%. Turning to `CCN1CC(C(=O)NCCc2csc(-c3ccncc3)n2)CCC1=O` (stereo unspecified), the cytotoxicity at 10 µM is -11.3%. Regarding `O=C(NCCC1CN(Cc2c[nH]cn2)CCO1)Nc1ccccc1` (stereo unspecified), the cytotoxicity at 10 µM was -1.92%. For `CCC(=O)N1CCC2(CC1)c1nc[nH]c1CCN2S(C)(=O)=O`, the cytotoxicity at 10 µM was -11.4%. Turning to `COc1ccccc1C1CNC(=O)c2nc(-c3ncc[nH]3)[nH]c2C1` (stereo unspecified), the cytotoxicity at 10 µM was -8.6%. For `c1ccc(Cc2noc(CN3CCCCC3Cn3cccn3)n2)cc1` (stereo unspecified), the cytotoxicity at 10 µM is -0.945%. `Cc1csc(C2CCCCN2C(=O)c2c[nH]c(C)n2)n1` (stereo unspecified): the cytotoxicity at 10 µM was -33.7%. As to `Cc1noc(Cl)c1CCC(=O)N1CCN(Cc2ccncc2)CC1`, the cytotoxicity at 10 µM is -14.2%. As to `Cc1nc(C)n(CC2CN(Cc3ccc4c(c3)OCCO4)CCO2)n1` (stereo unspecified), the cytotoxicity at 10 µM was -3.63%.

Regarding `O=C(CCc1ccccc1F)N1CCC(Nc2cccnn2)CC1`, the cytotoxicity at 10 µM is -3.78%. Consider `c1cnn(CC2CN(Cc3nnc(C4CC4)o3)CCO2)c1` (stereo unspecified), for which the cytotoxicity at 10 µM is -5.09%. The result for `Cc1noc(C)c1CCC(=O)N1CCCN(C)CC1` reads -14.1%; that for `Cc1noc(C)c1CCC(=O)N1CCN(Cc2cscn2)CC1`, -6.28%; that for `Cc1ccc(CC(=O)N2CCC(Nc3ccc(C)nn3)CC2)cn1`, -4.75%. With `CC(C)c1nccn1C1CCCN(C(=O)c2cn3cccnc3n2)C1` (stereo unspecified) the figure was -3.63%; with `Cc1cccc(OCCCN2CCC(N(C)Cc3noc(C)n3)C2)c1` (stereo unspecified), -2.61%.

On to `CCN1CCN(CCNC(=O)c2sc(C)nc2C)CC1`, for which the cytotoxicity at 10 µM came to 0.927%. The result for `COCCc1noc(CN2CCCC2Cn2nc(C)cc2C)n1` (stereo unspecified) reads -1.92%.

With `CC(C)c1nc(C2CCCN(C(=O)c3ccc4c(c3)COC4)C2)no1` (stereo unspecified), the cytotoxicity at 10 µM is -7%. Take `COc1ccc(CC(=O)N2CCCC2Cn2cc(C)cn2)cc1OC` (stereo unspecified): the cytotoxicity at 10 µM was -17.9%.

Take `CC(C)c1nccn1C1CCCN(C(=O)c2cccc3[nH]ncc23)C1` (stereo unspecified): the cytotoxicity at 10 µM was -0.35%.

Regarding `Cc1occc1CN(C)Cc1nc2c(cnn2C)c(=O)[nH]1`, the cytotoxicity at 10 µM was determined as 2.11%. In the case of `CSCCC(=O)NS(=O)(=O)c1ccc2c(c1)OCCO2`, the cytotoxicity at 10 µM is -14.7%.

For `O=C(O)C1CCCCN1C(=O)c1cccc(C(F)(F)F)c1` (stereo unspecified), the cytotoxicity at 10 µM was -5.95%. With `COc1ccccc1CC(=O)N1CCC(NCc2c[nH]nc2C)CC1`, the cytotoxicity at 10 µM was -13.5%. With `O=C(NCCNc1ncccn1)Nc1cc(C(F)(F)F)c[nH]c1=O` the figure was -4.69%; with `Cc1cnn(C2CCCN(C(=O)CCCNc3ncccn3)C2)c1` (stereo unspecified), -3.27%; with `O=C(Cc1ccccc1)N1CCN(Cc2noc(C3CC3)n2)CC1`, 1.15%.

`Cc1cc(C)n(C2CCCN(C(=O)c3cnc4onc(C)c4c3)C2)n1` (stereo unspecified): the cytotoxicity at 10 µM worked out at 5.17%. Turning to `Cn1cc(CN(Cc2ccccc2)Cc2ccccn2)cn1`, the cytotoxicity at 10 µM is 19.1%. `O=C(CN1CCC(c2cc(=O)n3c(n2)CCCCC3)C1)N1CCCCC1` (stereo unspecified): the cytotoxicity at 10 µM is -22.8%. Regarding `Fc1ccc(CN2CCC(F)(F)C3(CCN(c4cnccn4)C3)C2)cc1` (stereo unspecified), the cytotoxicity at 10 µM is 8.62%. Turning to `CNC(=O)CNCc1c[nH]nc1-c1cc2ccccc2o1`, the cytotoxicity at 10 µM turned out to be 6.7%. Take `Cn1cccc1C(=O)N1CCO[C@H]2[C@H](OCc3cccnc3)CC[C@@H]21`: the cytotoxicity at 10 µM is 7.2%. For `Cn1cccc1C(=O)N1CC[C@@H]2[C@@H]1CC(=O)N2CCN1CCOCC1`, the cytotoxicity at 10 µM was -7.41%. On to `NC(=O)COc1ccc(CNCc2cc(F)ccc2F)cc1`, for which the cytotoxicity at 10 µM turned out to be 18.5%. Regarding `c1ccc(OCC2C[C@@H]3[C@@H](C2)OCCN3CC2CCOCC2)nc1` (stereo partly specified), the cytotoxicity at 10 µM was 2.75%. In the case of `CC(C)(C)n1cc(CNC2CCN(C(=O)c3ccoc3)CC2)cn1`, the cytotoxicity at 10 µM was determined as 6.35%. Take `COCCN1CC[C@H]2OCC[C@@H](C(=O)N3CCCO3)[C@H]2C1`: the cytotoxicity at 10 µM was found to be 4.55%. As to `CN1CC(=O)N(c2cccc(F)c2)CC12CCN(Cc1cccnc1)C2` (stereo unspecified), the cytotoxicity at 10 µM amounted to 9.69%.

Turning to `O=C(Nc1ccc(F)cc1)N1C[C@@H]2C[C@H](C(=O)N3CCOCC3)[C@H](C1)O2`, the cytotoxicity at 10 µM came to 3.41%. Regarding `COCCN1C(=O)[C@@H]2CC[C@H]1CN(S(=O)(=O)c1ccc(OC)cc1)C2`, the cytotoxicity at 10 µM came out at 6.35%.
